# Results from ChEMBL document CHEMBL4261577, “CureCuma-cationic curcuminoids with improved properties and enhanced antimicrobial photodynamic activity” (Eur J Med Chem, 2018).
# Activity calls are given as the source filed them. The calls are words filed in the database; no cut-off is given here.
# Columns and labels:
# Escherichia coli [1] = experiment: Photodynamic antibacterial activity against Escherichia coli ATCC 25922 assessed as reduction in bacterial burden at 50 uM complexed with PVP in presence of LED irradiation at LED light at 33.8 J/cm2; assay type: functional, organism-based
# Escherichia coli [2] = experiment: Photodynamic antibacterial activity against Escherichia coli ATCC 25922 assessed as CFU log reduction at 100 uM complexed with PVP in presence of LED irradiation at LED light at 33.8 J/cm2 relative to control; assay type: functional
# [3] = Induction of reactive oxygen species formation assessed as singlet oxygen quantum yield at 2 uM measured over 20 mins by luminescence assay; assay type: functional; details: in the assay text read “over 50 secs” for “over 20 mins”
# How it was run: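 Singlet oxygen luminescence at 1270 nm from a 2 µM solution compared against TMPyP (0.5 µM) as reference, relating absorbed energy to emission; excitation at 405 nm with a tunable laser at 107, 162, 255 and 283 mW for 50 s each.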
# [4] = Photodegradation of compound in water at 10 uM in presence of LED illumination at 5.6 J/cm'2 for 10 mins by UV/VIS/NIR spectrometer; assay type: physicochemical; details: read-out: Drug degradation
# How it was run: (§1)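 10 µM in water in a 1 cm quartz cuvette, illuminated at 435 nm with the bacterial-testing LED (9.4 mW/cm²); absorption spectra taken at set time intervals, chromophore band 380–460 nm followed; half-life from extrapolation.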
# [5] = n-Octanol/sorensen buffer partition coefficient, log D of compound at 50 uM at pH 7 after 10 mins by shake-flask method; assay type: physicochemical
# How it was run: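 Shake-flask at 25 °C: 50 µM photosensitizer in 10 mM Sörensen buffer pH 6.8 vigorously mixed with equal volume n-octanol for 10 min, phases separated by centrifugation; aqueous-phase absorbance before and after partitioning gives the coefficient.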
# [6] = Stability of compound in DMSO-d6 at 10 mM incubated up to 130 degC measured after > 10 mins by NMR method; assay type: physicochemical; details: 10000 µM
# How it was run: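 1H NMR at 10 mM heated stepwise from room temperature through 40–130 °C in 10 °C steps, then cooled back to room temperature; aggregation/stability judged from aromatic-region shifts; external TMS reference, 400 MHz.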
# Staphylococcus aureus = experiment: Photodynamic antibacterial activity against Staphylococcus aureus ATCC 25923 assessed as CFU log reduction at 50 uM irradiated for 5 mins in presence of blueV lamp irradiation at 5.3 J/cm2 and measured after 24 hrs; assay type: functional
# How it was run: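 S. aureus ATCC25923 grown aerobically at 37 °C in Mueller-Hinton broth, pelleted and resuspended in distilled water to OD600 0.6 (~10^8 cells/mL); incubated 1 min with photosensitizer in 96-well plates, irradiated with BlueV source (390–460 nm, 20 mW/cm²) to 5.3 J/cm²; CFU by Miles-Misra on Mueller-Hinton agar after 24 h at 37 °C; log reduction versus untreated control; ≥3 replicates.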
# Escherichia coli [7] = experiment: Dark toxicity in Escherichia coli ATCC 25922 assessed as decrease in viable cells at 10 uM; assay type: organism-based; details: in vivo
# How it was run: (§2)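 E. coli ATCC25922 prepared as for phototoxicity (2 h subculture, DPBS resuspension), incubated with photosensitizer at 37 °C, 175 rpm, but kept in foil-wrapped plates without illumination; CFU counted from serial dilutions on Todd-Hewitt/yeast extract agar after overnight 37 °C, compared against untreated, unilluminated control; three biological replicates.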
# [8] = Stability of compound in diluted HCl at 50 uM after 4 hrs by UV-Vis spectrophotometric method; assay type: physicochemical; details: buffer
# How it was run: (§3)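 UV-Vis spectra recorded after 4 h incubation in buffer solutions at different pH values, acidic down to pH 2 and alkaline above pH 10.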
# [9] = Aggregating behavior of compound at 1 to 2 mM by NMR analysis; assay type: physicochemical; details: 2000 µM
# How it was run: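 1H NMR in D2O at 20, 10, 5, 2 and 1 mM; aggregation judged from signal shifts and multiplet changes in the aromatic region (6.5–8 ppm), referenced to external TMS, 400 MHz.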
# Escherichia coli [10] = experiment: Dark toxicity in Escherichia coli ATCC 25922 assessed as decrease in viable cells at 50 uM relative to control; assay type: organism-based; details: in vivo; how it was run: as §2
# [11] = Stability of compound in diluted NaOH at 50 uM after 4 hrs by UV-Vis spectrophotometric method; assay type: physicochemical; how it was run: as §3
# [12] = Drug level in 0.1 M phosphate buffer treated with curcumin at pH 7.2 at 37 degC after 30 mins by HPLC method; assay type: physicochemical; details: pH 7.2, 0.5 h
# Escherichia coli [13] = experiment: Photodynamic antibacterial activity against Escherichia coli ATCC 25922 assessed as CFU log reduction irradiated for 1.5 mins in presence of 0.85 J/cm2 and measured after 24 hrs; assay type: functional; details: ATCC 25922, light or radiation study, read-out: MBC99.9
# [14] = Photodegradation of compound in water at 10 uM in presence of LED illumination at 16.9 J/cm'2 for 30 mins by UV/VIS/NIR spectrometer; assay type: physicochemical; details: read-out: Drug degradation; how it was run: as §1
# Escherichia coli [15] = experiment: Photodynamic antibacterial activity against Escherichia coli ATCC 25922 assessed as CFU log reduction at 10 uM irradiated for 5 to 25 mins in presence of LED light at 33.8 J/cm2 and measured after 24 hrs relative to control; assay type: functional
# How it was run: (§4)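 E. coli ATCC25922 grown overnight at 37 °C (175 rpm) in Todd-Hewitt broth + 0.3% yeast extract, diluted to A 0.05, grown 2 h (A600 0.3–0.45), pelleted and resuspended in DPBS; incubated with photosensitizer 5 or 25 min at 37 °C, illuminated with 435 nm LED array (9.4 mW/cm², 33.8 J/cm²) while shaken; serial dilutions plated, CFU counted after overnight 37 °C. Log reduction versus untreated, unilluminated control; ≥3 biological replicates; detection limit 10 CFU/mL.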
# Escherichia coli [16] = experiment: Photodynamic antibacterial activity against Escherichia coli ATCC 25922 assessed as CFU log reduction at 10 uM irradiated for 2.5 mins in presence of 1.41 J/cm2 and measured after 24 hrs; assay type: functional
# Escherichia coli [17] = experiment: Photodynamic antibacterial activity against Escherichia coli ATCC 25922 assessed as CFU log reduction irradiated for 5 to 25 mins in presence of LED light at 33.8 J/cm2 and measured after 24 hrs; assay type: functional; details: ATCC 25922, light or radiation study, read-out: MBC99.9; how it was run: as §4
# [18] = Half life of compound in water at 10 uM in presence of LED illumination at 9.4 mW/cm'2 by UV/VIS/NIR spectrometer; assay type: physicochemical; how it was run: as §1
# [19] = Aggregating behavior of compound up to 1 mM by UV-Vis spectroscopic analysis; assay type: physicochemical
# How it was run: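 UV-Vis absorption spectra in H2O over 100–1000 µM; dimerization judged from spectral changes within error margins.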
Compound,"degraded at 10 min, 10 µM [4]","logD at 10 min, 50 µM [5]",Activity [3],further results
COc1cc(/C=C/C(=O)CC(=O)/C=C/c2ccc(O)c(OC)c2)ccc1O [CURCUMIN],–,–,–,Activity (Escherichia coli [1]): inactive; Activity (Escherichia coli [2]): 0.3 deltalog10CFU/ml
Cl.Cl.NCCOc1ccc(/C=C/C(=O)CC(=O)/C=C/c2ccc(OCCN)cc2)cc1,< 10%,-0.9,< 1%,–
Cl.Cl.Cl.Cl.Cl.Cl.NCCOc1cc(/C=C/C(=O)CC(=O)/C=C/c2cc(OCCN)c(OCCN)c(OCCN)c2)cc(OCCN)c1OCCN,< 10%,< -2,< 1%,–
Cc1cc(/C=C/C(=O)CC(=O)/C=C/c2ccc(OCCN)c(C)c2)ccc1OCCN.Cl.Cl,< 10%,-0.8,< 1%,Stability [6]: Stable
CC(C)=O [ACETONE],–,–,–,Drug metabolism [12]: Metabolite_Detected
COc1cc(C=O)ccc1O [VANILLIN],–,–,–,Drug metabolism [12]: Metabolite_Detected
COc1cc(OCCN)ccc1/C=C/C(=O)CC(=O)/C=C/c1ccc(OCCN)cc1OC.Cl.Cl,< 10%,-1.1,< 1%,–

# Further lines, with some results ahead:
"degraded at 10 min, 10 µM [4]","logD at 10 min, 50 µM [5]",Compound,Activity [3],further results
< 10%,-1.2,COc1cc(/C=C/C(=O)CC(=O)/C=C/c2ccc(OCCN)c(OC)c2)ccc1OCCN.Cl.Cl,< 1%,log reduction (Staphylococcus aureus): 5.2 log10 CFU/mL; Activity (Escherichia coli [7]): Non-Toxic; Stability [8]: Stable; Activity [9]: Active; Activity (Escherichia coli [10]): 0.5 deltalog10CFU/ml; Stability [11]: Unstable
< 10%,< -2,Cl.Cl.Cl.Cl.NCCOc1ccc(/C=C/C(=O)CC(=O)/C=C/c2ccc(OCCN)c(OCCN)c2)cc1OCCN,< 1%,"MBC (Escherichia coli [13]): 10 µM; log reduction (Staphylococcus aureus): 5.3 log10 CFU/mL; Activity (Escherichia coli [7]): Non-Toxic; degraded at 0.5 h, 10 µM [14]: 20%; Stability [8]: Stable; Activity (Escherichia coli [15]): 5 deltalog10CFU/ml; Activity (Escherichia coli [16]): >5 deltalog10CFU/ml; MBC (Escherichia coli [17]): 5 µM; half-life at 10 µM [18]: 1 h; Activity (Escherichia coli [10]): 1 deltalog10CFU/ml; Stability [11]: Unstable; Activity [19]: Active"
< 10%,-0.6,Cl.Cl.NCCCOc1ccc(/C=C/C(=O)CC(=O)/C=C/c2ccc(OCCCN)c(OCc3ccccc3)c2)cc1OCc1ccccc1,< 1%,–
< 10%,-1.6,COc1cc(/C=C/C(=O)CC(=O)/C=C/c2ccc(OCCOCCN)c(OC)c2)ccc1OCCOCCN.Cl.Cl,< 1%,–
